Assay results as given in ChEMBL document CHEMBL1154792, “chi-Conopeptide pharmacophore development: toward a novel class of norepinephrine transporter inhibitor (Xen2174) for pain” (J Med Chem, 2009).

Species: Rattus norvegicus
Assay: Toxicity in CCI rat pain model assessed as side effects
Type: organism-based
Conditions: in vivo
Method in brief: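 Rats with unilateral sciatic chronic constriction injury received a single intrathecal bolus via an implanted cannula 14 days after surgery, with morphine and vehicle as comparators. Compound-related behavioural observations were recorded alongside von Frey paw-withdrawal testing. Three animals per analogue.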

## CC(C)C[C@@H]1NC(=O)[C@H](CCCCN)NC(=O)[C@H](Cc2ccc(O)cc2)NC(=O)CNC(=O)[C@@H]2CSSC[C@H](NC1=O)C(=O)N[C@@H](Cc1cnc[nH]1)C(=O)N1CC[C@H](O)[C@H]1C(=O)N[C@H](C(=O)O)CSSC[C@H](NC(=O)[C@@H](NC(=O)CNC(=O)[C@@H](N)CC(N)=O)C(C)C)C(=O)N2
  Activity: Toxic
